Rows were chosen to be rich in hits. Some 1.9% of all compounds tested hit in one or more screens of this group.
SKBR3 24h inh: SK-BR-3 proliferation inhibitors, primary screen, cell-based, human, 24 h; SK-BR-3 viability, CellTiter-Glo ATP luminescence; active compounds read low; 41,000 compounds, 0.47% hits; viability, % at 10 µM;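 active = viability at or below the median of all test compounds minus 3 SD, in both replicates if run twice, cut at about 45% in these data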
HER2 expr 66K: inhibitors of Her2 protein expression, primary screen, SKBR-3 cells, AlphaScreen, 66K library. 65,000 compounds, 0.69% hits. AID 645, 2007. SKBR-3 HER2 protein level, 18-24 h; active compounds read low. HER2 level % of control, % at 10 µM. Receptor tyrosine-protein kinase erbB-2 (Homo sapiens), P04626;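 active = HER2 level under 5% of the carrier-only control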;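 note: lower value means stronger loss of Her2 protein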
mHtt clearance: clearance of mutant huntingtin inclusions, primary screen, imaging, HeLa Exon1htt(103Q)mCFP, confocal imaging; 47,000 compounds, 0.42% hits; aggregate imaging; zero = plate's median compound well; inhibition, % at 1.5 µM;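 active = inhibition of aggregate fluorescence above about 70%, also judged a hit by eye on the cell image, limit read from the data, passing the limit was not always enough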;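 note: cells exposed to compound for three days before fixation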
HEK293 NFkB inh: inhibitors of PMA/ionomycin-induced NF-kB reporter, primary screen, antigen receptor NF-kB inhibitor project, cell-based, HEK-293 luciferase reporter, luminescence; HEK-293 NF-kB luciferase reporter; inhibition, % at 3 µM; 62,000 compounds, 0.21% hits; AID 465, 2006;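 active = inhibition above the mean of all tested compounds plus 3 SD, cut at about 40% in these data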
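System: NF-kB luciferase reporter HEK-293 cells | Replication: Single test | Control set: DMSO vs reference inhibitor | Evaluation: % inhibition | Schedule: 1 h pretreatment, 16 h stimulation, 37 °C | Probe or stimulus: PMA with ionomycin | Compound dosing: One dose, 3 µM | Detection: Luciferase luminescence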
Jurkat viability: cytotoxicity toward Jurkat T cells, primary screen, cytotoxicity control, cell-based, Jurkat E6.1, 60K MLSMR library | Jurkat E6.1 viability, ATP luminescence, 48 h | inhibition, % at 4 µM | 56,000 compounds, 1.2% hits | AID 463, 2006;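 active = inhibition above the mean inhibition of all tested compounds plus 3 SD, cut at about 28% in these data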
A number is an active result; - = inactive; . = not tested or not shown.

SMILES	SKBR3 24h inh	HER2 expr 66K	mHtt clearance	HEK293 NFkB inh	Jurkat viability
CCCC(=O)NC(c1ccco1)c1cc(Cl)c2cccnc2c1O (configuration not stated)	.	-	-	-	-
Cc1ccc2[nH]c(=O)c(CN(Cc3ccco3)C(=O)c3ccncc3)cc2c1	-	-	.	-	40.2
COc1ccccc1C1C=C(c2ccccc2)Nc2nnnn21 (configuration not stated)	-	-	.	-	80
N#Cc1nc(N2CCCC2)nc(N2CCCC2)n1	-	-	72.7	-	-
Cn1c(CSc2ncccn2)nnc1SCC(=O)N1CCCc2ccccc21	24	-	.	-	-
CC(C)OC(=O)c1c2nc3ccccc3nc2n2c1[nH]c(=O)c1ccccc12	-	-	.	.	.
CC(C)(C)n1ncc2c(=O)n(CC(=O)NCc3ccc(F)cc3)cnc21	.	-	-	-	54
CCOC(=O)N1CCN(C(=O)CSCc2nc(-c3ccccc3C)oc2C)CC1	.	-23	-	-	-
O=C(CCC(=O)c1ccc[nH]1)c1ccc(Cl)cc1	.	-	75	-	-
CCOC(=O)c1[nH]c2c(c1C)C(=O)CC(c1ccc(OC)c(OC)c1)C2 (configuration not stated)	.	-	.	-	.
Cc1ccccc1-n1nc2c(c1NC(=O)c1cc3ccccc3oc1=O)CS(=O)(=O)C2	.	1.1	.	-	.
COc1cc2c(cc1OC)CN(C(=O)c1cc3ccccc3oc1=O)CC2	.	-	-	-	60.0
Cc1cc(C)cc(N2C(=O)CC(Sc3nnnn3-c3ccccc3)C2=O)c1 (configuration not stated)	.	.	-	.	.
CC1CCN(Cc2nc3c(c(=O)n(C)c(=O)n3C)n2CCN2CCOCC2)CC1	-	-	.	-	.
CCOc1cc(C#N)c(NC(=O)c2ccco2)cc1OCC	-	-	.	-	79
O=C(Nc1ccccc1)c1ccc2nc(-c3ccco3)c(-c3ccco3)nc2c1	-	-	.	-	-
Cc1nnc(SCC(=O)NC(C)(C)C)n1CCc1ccccc1	-	-	.	-	-
CC1CC(C)(C)Nc2ccc(OC(=O)c3ccco3)cc21 (configuration not stated)	20	-31	-	58	-
c1ccc(CNc2ncnc3c2cnn3-c2ccccc2)cc1	-	-	.	-	85
O=C(Nc1nnc(CC(=O)N2CCCC2)s1)c1cnccn1	-	-	.	-	.
COc1ccc(-c2nnc(SCC(=O)Nc3ncc(C)s3)n2-c2ccccc2)cc1OC	-	-	.	-	50
COC(=O)c1[nH]c2ccc(C)cc2c1NS(=O)(=O)c1ccc(F)cc1	37.9	-	.	-	-
COc1cc(C2Nc3ccc4ncccc4c3C3=C2C(=O)CCC3)ccc1O (configuration not stated)	-	-	.	-	81
Cc1sc2ncnc(Sc3nnnn3-c3ccccc3)c2c1C	.	-13.8	-	-	-
COc1cccc(NC(=O)N2CCN(Cc3nc4ccccc4c(=O)[nH]3)CC2)c1	-	-	.	-	.
SMILES	SKBR3 24h inh	HER2 expr 66K	mHtt clearance	HEK293 NFkB inh	Jurkat viability
CCN(C(=O)COC(=O)c1cc(C)n(-c2ccc(F)cc2)c1C)C1CCS(=O)(=O)C1 (configuration not stated)	.	-20	-	-	-
COc1cccc2cc(C(=O)N3CCc4ccccc4C3)c(=O)oc12	.	-	.	-	-
Cn1c(=O)c2c(ncn2CCO)n(C)c1=O	-	-	.	.	.
COc1ccc(OC)c(C2CC(=O)c3c([nH]c(C(=O)OC(C)C)c3C)C2)c1 (configuration not stated)	.	-	.	-	98
Cc1cc(C(=O)NCc2cccs2)c(C)o1	-	-	-	-	-
O=C(Nc1cccc(O)c1)c1cc(S(=O)(=O)N2CCCC2)ccc1Cl	.	-	.	-	.
CCOC(=O)c1oc2ccc(S(=O)(=O)Nc3ccc4c(c3)n(C)c(=O)n4C)cc2c1C	-	-	.	-	44.0
Cc1ccc(OCC(=O)Nc2ccc(-c3nc4ncccc4o3)cc2)c(C)c1	.	-	.	-	-
CC(C)CNC(=O)c1cc2nc(C3CC3)cc(C(F)(F)F)n2n1	.	.	-	.	.
COc1ccc(C2=CC(c3ccc(Cl)cc3)n3cnnc3N2)cc1OC (configuration not stated)	40.2	-	.	-	.
COc1ccc(C2CC(c3c(O)cc(C)oc3=O)=NCCS2)c(OC)c1 (configuration not stated)	.	-	.	-	95
Cc1cc(C)nc(N2CCN(c3nc(C)nc4c3oc3ccccc34)CC2)n1	.	.	.	-	.
CC1CCCC/C1=N\NS(=O)(=O)c1ccc(Br)cc1 (configuration not stated)	.	.	-	.	.
COc1ccc(C2C3=C(CCCC3=O)Nc3nc4ccccc4n32)c(OC)c1OC (configuration not stated)	-	-	.	-	-
CCN1CCN(C(=O)C2CCC(CNS(=O)(=O)c3ccccc3)CC2)CC1 (configuration not stated)	.	.	-	.	.
O=c1[nH]n(-c2cccc3cccnc23)c(=O)c2ccccc12	-	-	-	-	-
Fc1ccc(CNc2ncnc3c2cnn3-c2ccccc2)cc1	-	-	-	-	-
Cc1cc(NC(=O)CCC(=O)N(c2ccccc2)C(C(=O)NC2CCCCC2)c2cccs2)no1 (configuration not stated)	.	.	-	.	.
CCOC(=O)c1oc2ccc(S(=O)(=O)n3nc(-c4ccc(C)cc4)cc3N)cc2c1C	.	.	-	.	.
O=C(NC1CCCCC1)N1CCCCCC1	-	-	.	-	-
CCOc1ccc(/C(O)=C2\C(=O)C(=O)N(c3cc(C)on3)C2c2ccccc2OC)cc1 (configuration not stated)	-	-22	-	-	-
CC(=O)C1=C(c2ccccc2)NC(=O)NC1c1ccccc1OCC(=O)NCc1ccccc1 (configuration not stated)	.	.	-	.	.
CC(=O)Nc1cc(OC(C)=O)c2nonc2c1OC(C)=O	2.2	-6.9	.	-	-
CC(C)c1cc(C(=O)Nc2cc(Cl)ccc2O)no1	-	-	-	-	54
CCCc1nc(SCC(=O)Nc2cc(C)on2)c2ccccc2n1	-	-	.	-	-
SMILES	SKBR3 24h inh	HER2 expr 66K	mHtt clearance	HEK293 NFkB inh	Jurkat viability
CCCc1cc(C(=O)Nc2cc(Br)ccc2O)no1	.	-	.	-	46
COCCOC(=O)c1[nH]c2c(c1C)C(=O)CC(c1cc(OC)ccc1OC)C2 (configuration not stated)	.	-	.	-	65
COc1ccccc1N1CCN(c2nc(C)nc3c2oc2ccccc23)CC1	-	-	.	-	77
Cc1cc(C)c2cc(CN(CCN3CCCC3)C(=O)Nc3ccc(F)cc3)c(=O)[nH]c2c1	.	-	.	-	-
c1csc(CCNc2ncnc3sc4c(c23)CCC4)c1	.	-	.	-	40
CN(Cc1ccccc1)S(=O)(=O)c1ccc(C(=O)Nc2nnc(C3CC3)o2)cc1	-	-	.	-	100
CCN(CC)Cc1c(O)ccc2c([N+](=O)[O-])c(C)n(-c3ccc(OC)cc3)c12	.	.	70.6	.	.
Cc1cc(C(=O)CSc2nnc(NCc3ccccc3)s2)c(C)n1C	.	-	.	-	34
COc1cc(C2=NOC(C(=O)NCc3ccco3)C2)cc(OC)c1OC (configuration not stated)	.	-	.	-	73
